According to ChEMBL document CHEMBL5344470, “Probing the Use of Triphenyl Phosphonium Cation for Mitochondrial Nucleoside Delivery” (ACS Med Chem Lett, 2024):

Columns and labels:
esterase = assay: Stability of compound assessed as pig liver esterase mediated hydrolysis by measuring half life at 50 uM by HPLC analysis; assay type: ADME, Sus scrofa
Outline: (§1)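 Compounds incubated with pig liver esterase, cell culture medium or MCF-7 cell extracts; decomposition followed by HPLC with direct injection of the biological medium, no sample pretreatment; half-lives determined; hydrolysis metabolite identified by co-injection with authentic sample.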

[1] = Stability of compound in culture media assessed as compound hydrolysis by measuring half life at 50 uM by HPLC analysis; assay type: physicochemical; outline: as §1
[2] = Stability of compound in MCF7 cell extract assessed as compound hydrolysis by measuring half life at 50 uM by HPLC analysis; assay type: physicochemical; details: human; outline: as §1
[3] = Drug metabolism assessed as compound hydrolysis by measuring 2-(6-hydroxy-3-oxo-3H-xanthen-9-yl)-5-((1-((2R,4S,5R)-4-hydroxy-5-(hydroxymethyl)tetrahydrofuran-2-yl)-2-oxo-1,2-dihydropyrimidin-4-yl)carbamoyl)benzoic acid formation; assay type: ADME; outline: as §1
[4] = Drug localization in mitochondria of human MCF7 cells at 50 uM incubated for 24 hrs by MitoTracker red CMXRos staining based confocal fluorescence microscopy; assay type: ADME; details: mcf7, 24 h
Outline: (§2)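 MCF-7 cells incubated 24 h at 37 °C with 50 μM fluorescein-labelled compound; mitochondria stained with 200 nM MitoTracker red CMXRos and nuclei with Hoechst 33342 (10 μg/mL final); cells washed twice with medium, then imaged by confocal microscopy (488 nm fluorescein, 561 nm MitoTracker, 760 nm Hoechst, 63×/1.4 oil objective); untreated cells as control.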

[5] = Drug localization in mitochondria of human MCF7 cells assessed as appearance of green and red overlapped superimposed images at 100 uM incubated for 24 hrs by MitoTracker red CMXRos staining based super-resolution confocal fluorescence microscopy; assay type: ADME; details: mcf7, 24 h
Outline: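 Living MCF-7 cells treated 24 h with 100 μM fluorescein-labelled compound, stained with 100 nM MitoTracker red CMXRos and Hoechst 33342 (10 μg/mL final), washed twice with medium; Airyscan super-resolution confocal imaging (488/561/405 nm, 63×); co-localization judged from overlapping green and red areas in superimposed images; untreated cells as control.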

[6] = Cytotoxicity against human MCF7 cells assessed as cell viability upto 50 uM measured after 72 hrs by MTT assay relative to control; assay type: toxicity, cell-based; details: read-out: Activity
Outline: (§3)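 MCF-7 breast cancer cells exposed to test compounds at a range of concentrations (up to 100 μM) for 72 h; cell viability measured and expressed as percentage viability or cell death relative to untreated control.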

[7] = Cytotoxicity against human MCF7 cells assessed as cell viability at 100 uM measured after 72 hrs by MTT assay relative to control; assay type: toxicity, cell-based; details: read-out: Activity; outline: as §3
[8] = Drug concentration in living human MCF7 cells at 5 uM incubated for 24 hrs by flow cytometry analysis; assay type: ADME, cell-based; details: mcf7, 24 h
Outline: (§4)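 Living MCF-7 cells incubated 24 h with test compounds at different concentrations; fluorescein-labelled compound uptake quantified by flow cytometry as percentage internalization; mean ± SEM of three independent experiments.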

[9] = Drug concentration in living human MCF7 cells at 10 uM incubated for 24 hrs by flow cytometry analysis; assay type: ADME, cell-based; details: mcf7, 24 h; outline: as §4
[10] = Drug concentration in living human MCF7 cells at 25 uM incubated for 24 hrs by flow cytometry analysis; assay type: ADME, cell-based; details: mcf7, 24 h; outline: as §4
[11] = Drug concentration in living human MCF7 cells at 50 uM incubated for 24 hrs by flow cytometry analysis; assay type: ADME, cell-based; details: mcf7, 24 h; outline: as §4
[12] = Drug accumulation in living human MCF7 cells at 25 uM incubated for 24 hrs by flow cytometry analysis; assay type: ADME, cell-based; details: mcf7, 24 h; outline: as §4
[13] = Drug localization in cytoplasm of human MCF7 cells at 50 uM incubated for 24 hrs by confocal fluorescence microscopy; assay type: ADME, subcellular; details: mcf7, 24 h; outline: as §2
[14] = Drug internalization in living human MCF7 cells at 5 uM incubated for 24 hrs by flow cytometry analysis; assay type: ADME, cell-based; details: mcf7, 24 h; outline: as §4
[15] = Drug internalization in living human MCF7 cells at 10 uM incubated for 24 hrs by flow cytometry analysis; assay type: ADME, cell-based; details: mcf7, 24 h; outline: as §4
MCF7 [16] = assay: Cytotoxicity against human MCF7 cells assessed as cell death at 10 uM measured after 72 hrs by MTT assay relative to control; assay type: toxicity, cell-based; details: mcf7, 72 h; outline: as §3
MCF7 [17] = assay: Cytotoxicity against human MCF7 cells assessed as cell death at 50 uM measured after 72 hrs by MTT assay relative to control; assay type: toxicity, cell-based; details: mcf7, 72 h; outline: as §3
[18] = Drug internalization in living human MCF7 cells at 50 uM incubated for 24 hrs by flow cytometry analysis; assay type: ADME, cell-based; details: mcf7, 24 h; outline: as §4
[19] = Stability of compound in culture media assessed as compound hydrolysis at 50 uM by HPLC analysis; assay type: physicochemical; outline: as §1

| SMILES | half-life at 50 µM (esterase) [h] | half-life at 50 µM [1] [h] | half-life at 50 µM [2] [h] | Drug uptake [4] | Drug uptake [8] [%] | Drug uptake [9] [%] | Drug uptake [10] [%] | Drug uptake [11] [%] | Drug uptake [12] [%] | other results |
| --- | --- | --- | --- | --- | --- | --- | --- | --- | --- | --- |
| O=C(CCCCCCCCC[P+](c1ccccc1)(c1ccccc1)c1ccccc1)OC[C@H]1O[C@@H](n2ccc(NC(=O)c3ccc(-c4c5ccc(=O)cc-5oc5cc(O)ccc45)c(C(=O)O)c3)nc2=O)C[C@@H]1O.O=C([O-])C(F)(F)F | < 0.25 | > 17.8 | > 8.4 | Active | 3 | 24 | 96 | 100 | 96 | Drug metabolism [3]: Metabolite_Detected; Drug uptake [5]: Active; viability at 72 h, up to 50 µM [6]: 84%; viability at 72 h, 100 µM [7]: 60% |
| O=C(Nc1ccn([C@H]2C[C@H](O)[C@@H](CO)O2)c(=O)n1)c1ccc(-c2c3ccc(=O)cc-3oc3cc(O)ccc23)c(C(=O)O)c1 |  |  |  | Not Active | 2 | 12 | 62 | 87 | 62 | Drug uptake [13]: Active |
| O=C(CC[P+](c1ccccc1)(c1ccccc1)c1ccccc1)OC[C@H]1O[C@@H](n2ccc(NC(=O)c3ccc(-c4c5ccc(=O)cc-5oc5cc(O)ccc45)c(C(=O)O)c3)nc2=O)C[C@@H]1O.O=C([O-])C(F)(F)F |  |  |  | Active | 27 | 61 | 96 | 99 | > 95 | Drug uptake [13]: Active; Drug uptake [14]: 27%; Drug uptake [15]: 61% |
| O=C(CCCCC[P+](c1ccccc1)(c1ccccc1)c1ccccc1)OC[C@H]1O[C@@H](n2ccc(NC(=O)c3ccc(-c4c5ccc(=O)cc-5oc5cc(O)ccc45)c(C(=O)O)c3)nc2=O)C[C@@H]1O.O=C([O-])C(F)(F)F |  |  |  |  | 0.4 | 0.8 | 3 | 17 |  | Activity (MCF7 [16]): 61%; Activity (MCF7 [17]): 44%; Drug uptake [18]: 17% |

Continued, in another order:

| half-life at 50 µM (esterase) [h] | half-life at 50 µM [1] [h] | half-life at 50 µM [2] [h] | Drug uptake [4] | Drug uptake [8] [%] | Drug uptake [9] [%] | Drug uptake [10] [%] | Drug uptake [11] [%] | Drug uptake [12] [%] | SMILES | other results |
| --- | --- | --- | --- | --- | --- | --- | --- | --- | --- | --- |
| < 0.25 | > 17.8 | > 8.4 |  |  |  |  |  |  | Nc1ccn([C@H]2C[C@H](O)[C@@H](COC(=O)CCCCCCCCC[P+](c3ccccc3)(c3ccccc3)c3ccccc3)O2)c(=O)n1.O=C(O)C(F)(F)F.O=C([O-])C(F)(F)F |  |
| < 0.25 |  | > 8.4 |  |  |  |  |  |  | Nc1ccn([C@H]2C[C@H](O)[C@@H](COC(=O)CC[P+](c3ccccc3)(c3ccccc3)c3ccccc3)O2)c(=O)n1.O=C(O)C(F)(F)F.O=C([O-])C(F)(F)F | Stability [19]: Unstable |
| < 0.25 | > 17.8 | > 8.4 |  |  |  |  |  |  | Nc1ccn([C@H]2C[C@H](O)[C@@H](COC(=O)CCCCC[P+](c3ccccc3)(c3ccccc3)c3ccccc3)O2)c(=O)n1.O=C(O)C(F)(F)F.O=C([O-])C(F)(F)F |  |
